Experimental data from different studies.
Protocols differ between the studies behind these lines.
Target: TRAF2 and NCK-interacting protein kinase (TNIK, Homo sapiens, UniProt Q9UKE5)

Structure (SMILES) | effect on | method | tested at | remaining binding [%]
Nc1ncc2c(n1)-c1c([nH]c3ccc(C#CC4CC4)cc13)CCCC2 | binding | competition with immobilised ligand | 1 µM | 42
Cc1cc(C)c(-n2ccn3nc(-c4cccnc4)cc23)cc1NC(=O)c1cc(C#N)cc(S(F)(F)(F)(F)F)c1 | cell-free assay | competition with immobilised ligand | 0.1 µM | 97.4
F[C@@H]1CCN(c2nccc(-c3cnn4ncccc34)n2)C1 | binding |  | 1 µM | 100
CC(C)(O)c1cncc(-c2nc3ccc(F)cc3n2C2CC2)c1 | cell-free assay | competition with immobilised ligand | 1 µM | 100
N[C@H]1CCN(c2nccc(-c3cnn4ncccc34)n2)C1 | binding |  | 1 µM | 80
CS(=O)(=O)N1CCCC(NC(=O)[C@H](CCC2CCCCC2)NC(=O)c2ccc(CNc3ncnc4c3nnn4-c3ccccc3)cc2)C1 (stereo partly drawn) | binding | competition with immobilised ligand | 1 µM | 45
COc1ccnn2ncc(-c3ccnc(N(C)C)n3)c12 | binding |  | 1 µM | 63
COc1cnc(Nc2cccc(S(N)(=O)=O)c2)nc1N1CCN(c2ccccc2)C(=O)C1 | binding | competition with immobilised ligand | 1 µM | 76
CCC(=N\O)/C(C)=C/c1ccc(F)cc1 | cell-free assay | competition with immobilised ligand | 1 µM | 93
CN(C)c1nccc(-c2cnn3ncccc23)n1 | binding |  | 1 µM | 100
C=CC(=O)N1CCC(C(=O)NCC(=O)N2CCN(c3nc(-c4cnc(N)nc4C(F)F)nc(N4CCOCC4)n3)CC2)CC1 | binding | competition with immobilised ligand | 1 µM | 87
CC(C)CC(=O)N1CCc2nc(-c3ccc(Br)cc3)nc(N(C)Cc3ccccc3)c2C1 | cell-free assay | competition with immobilised ligand | 0.1 µM | 100
O=C(Nc1c[nH]nc1C(=O)NC1CCNCC1)c1cc(F)cc(F)c1 | binding | competition with immobilised ligand | 1 µM | 100
CN(C)c1nccc(-c2cnc3ncccn23)n1 | binding |  | 1 µM | 84
COc1cnc(Nc2cccc(S(N)(=O)=O)c2)nc1N1CCN(c2ccccc2)CC1 | binding | competition with immobilised ligand | 1 µM | 75
O=C(c1ccc(Nc2ncc(Cl)c(-c3cc4ccccc4s3)n2)cc1)N1CCC(N2CCCC2)CC1 | binding | competition with immobilised ligand | 1 µM | 73
FC(F)(F)Oc1cccc(-c2cnc3ccc(-c4ccncc4)nn23)c1 | binding | competition with immobilised ligand | 5 µM | 29
O=C(NCCCN1CCOCC1)c1ccc(Nc2ncc(Cl)c(-c3ccc(Cl)s3)n2)cc1 | binding | competition with immobilised ligand | 1 µM | 44
C[C@@H]1CCN(c2nccc(-c3cnn4ncccc34)n2)C1 | binding |  | 1 µM | 90
O=C(c1ccc(Nc2ncc(Cl)c(-c3ccc(Cl)s3)n2)cc1)N1CCC(N2CCCC2)CC1 | binding | competition with immobilised ligand | 1 µM | 43
CN([C@@H]1CCc2c(CC(=O)O)c3cc(S(C)(=O)=O)ccc3n2C1)S(=O)(=O)c1ccc(F)cc1 | cell-free assay | competition with immobilised ligand | 1 µM | 100
